In ChEMBL document CHEMBL4680199, “Synthesis and in vitro evaluation of new 5-substituted 6-nitroimidazooxazoles as antikinetoplastid agents” (Eur J Med Chem, 2020):
pIC50: −log10 of the molar value.

How the values were obtained:
[1] = Cytotoxicity against CHO cells assessed as reduction in cell viability after 24 hrs by MTT assay; format: cell-based, Cricetulus griseus; conditions: chinese hamster
Summary of the method: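 Cells in complete RPMI (10% FCS, L-glutamine, penicillin/streptomycin) were allowed to adhere for 24 h at 37 °C in 5% CO₂. Compounds in DMSO (final <0.5% v/v) were then added in duplicate for 24 h. MTT (0.5 mg/mL in FCS-free medium) was applied for 2 h, formazan was dissolved in DMSO, and A570 was read with 630 nm reference. Viability is % of untreated cells; CC50 by non-linear regression; mean of three experiments.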

Leishmania donovani = assay: Antileishmanial activity against Leishmania donovani MHOM/IN/00/DEVI promastigotes measured after 72 hrs by MTT assay; format: functional, organism-based
Summary of the method: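 Log-phase promastigotes were grown in Schneider's medium with 20% FCS, 2 mM L-glutamine and penicillin/streptomycin, and seeded at 10⁶ parasites/mL. Compounds in DMSO (final <0.5% v/v) were tested in duplicate for 72 h at 27 °C. MTT was added for 4 h, the reaction was stopped with 50% isopropanol/10% SDS, and A570 was read. IC50 relative to control was fitted by non-linear regression; mean of ≥3 independent experiments.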

[2] = Selectivity index, ratio of CC50 for CHO cells to IC50 for antileishmanial activity against Leishmania donovani MHOM/IN/00/DEVI promastigotes; format: toxicity; conditions: hamster, read-out: Ratio CC50/IC50
Summary of the method: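 SI = CHO CC50 / promastigote IC50. Promastigotes: log-phase, Schneider's + 20% FCS, 10⁶/mL, DMSO <0.5% final, 72 h at 27 °C, MTT 4 h, A570, ≥3 experiments. CHO: complete RPMI + 10% FCS, 24 h attachment, 24 h exposure at 37 °C, MTT 0.5 mg/mL 2 h, A570/630, three experiments. Both values from non-linear regression of dose-response curves.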

Trypanosoma cruzi = assay: Antitrypanosomal activity against Trypanosoma cruzi CL amastigotes overexpressing tdTomato red fluorescent protein infected in gamma-irradiated African green monkey Vero cells assessed as reduction in parasite growth measured 3 days post-infection by fluorescence assay; format: functional, organism-based; conditions: light or radiation study, 72 h
[3] = Selectivity index, ratio of CC50 for CHO cells to IC50 for antitrypanosomal activity against Trypanosoma cruzi CL amastigotes overexpressing tdTomato red fluorescent protein infected in gamma-irradiated African green monkey Vero cells; format: toxicity; conditions: Chinese hamster, read-out: Ratio CC50/IC50
Summary of the method: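 SI = CHO CC50 / T. cruzi IC50. CHO cells: complete RPMI + 10% FCS, 24 h attachment, then 24 h compound exposure at 37 °C, 5% CO₂, DMSO <0.5% final, in duplicate. MTT 0.5 mg/mL for 2 h, read at A570/630, three experiments. Parasites were tdTomato-labelled trypomastigotes. Both values from non-linear regression of dose-response curves.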

| Structure (SMILES) | CC50 at 24 h [1] [µM] | pIC50 (Leishmania donovani) | selectivity ratio [2] | pIC50 (Trypanosoma cruzi) | selectivity ratio [3] |
| --- | --- | --- | --- | --- | --- |
| CC1Cn2c(nc([N+](=O)[O-])c2C#CC2CC2)O1 (centres undefined) | 6.45 | 5.34 | 1.4 | 5.39 | 1.6 |
| CC1Cn2c(nc([N+](=O)[O-])c2C#Cc2cccc(N)c2)O1 (centres undefined) | 18.1 | 5.46 | 5.2 | 5.44 | 5 |
| COc1cc(-c2c([N+](=O)[O-])nc3n2CC(C)O3)cc(OC)c1OC (centres undefined) | > 125 | < 5.00 | – | < 5.00 | – |
| Cc1ccc(-c2c([N+](=O)[O-])nc3n2CC(C)O3)s1 (centres undefined) | > 125 | < 5.00 | – | < 5.00 | – |
| Cc1ccc(-c2c([N+](=O)[O-])nc3n2CC(C)O3)cc1 (centres undefined) | > 250 | < 5.00 | – | < 5.00 | – |
| Cc1ccc(C#Cc2c([N+](=O)[O-])nc3n2CC(C)O3)cc1 (centres undefined) | 5.47 | 5.78 | 3.3 | 5.66 | 2.5 |
| CC1Cn2c(nc([N+](=O)[O-])c2-c2ccc(CO)cc2)O1 (centres undefined) | > 500 | < 5.00 | – | < 5.00 | – |
| C[C@@H]1[C@H](O)[C@@H](C)/C=C/C=C/C=C/C=C/C=C/C=C/C=C/[C@H](O[C@@H]2O[C@H](C)[C@@H](O)[C@H](N)[C@@H]2O)C[C@@H]2O[C@](O)(C[C@@H](O)C[C@@H](O)[C@H](O)CC[C@@H](O)C[C@@H](O)CC(=O)O[C@H]1C)C[C@H](O)[C@H]2C(=O)O [AMPHOTERICIN B] | – | 6.74 | – | – | – |
| CC1Cn2c(nc([N+](=O)[O-])c2-c2cccc(C#N)c2)O1 (centres undefined) | > 500 | < 5.00 | – | < 5.00 | – |
| CC1Cn2c(nc([N+](=O)[O-])c2Br)O1 (centres undefined) | 9.19 | 5.17 | 1.4 | < 5.00 | – |
| O=C(Cn1ccnc1[N+](=O)[O-])NCc1ccccc1 [BENZNIDAZOLE] | – | – | – | 5.64 | – |
| CC1Cn2c(nc([N+](=O)[O-])c2C#Cc2ccccc2)O1 (centres undefined) | 3.54 | 5.68 | 1.7 | 5.84 | 2.4 |
| CC1Cn2c(nc([N+](=O)[O-])c2-c2ccc(C=O)cc2)O1 (centres undefined) | 255 | < 5.00 | – | < 5.00 | – |
| CC1Cn2c(nc([N+](=O)[O-])c2-c2ccc(Cl)cc2)O1 (centres undefined) | > 250 | < 5.00 | – | < 5.00 | – |
| CCCOc1ccc(-c2c([N+](=O)[O-])nc3n2CC(C)O3)cc1 (centres undefined) | > 125 | < 5.00 | – | < 5.00 | – |
| CC1Cn2cc([N+](=O)[O-])nc2O1 (centres undefined) | > 500 | 7.00 | > 5000 | < 5.00 | – |
| CC1Cn2c(nc([N+](=O)[O-])c2-c2ccccc2)O1 (centres undefined) | > 500 | < 5.00 | – | < 5.00 | – |
| CC1Cn2c(nc([N+](=O)[O-])c2C#Cc2ccc(CO)cc2)O1 (centres undefined) | 8.77 | 5.39 | 2.1 | 5.79 | 5.4 |
| CC1Cn2c(nc([N+](=O)[O-])c2-c2ccc(OC(F)(F)F)cc2)O1 (centres undefined) | > 125 | < 5.00 | – | < 5.00 | – |
| COc1cccc2c1C(=O)c1c(O)c3c(c(O)c1C2=O)C[C@@](O)(C(=O)CO)C[C@@H]3O[C@H]1C[C@H](N)[C@H](O)[C@H](C)O1 [DOXORUBICIN] | 4.65 | – | – | – | – |
| COc1cccc(C#Cc2c([N+](=O)[O-])nc3n2CC(C)O3)c1 (centres undefined) | 12.9 | 5.80 | 8.1 | 6.04 | 14 |
| CC1Cn2c(nc([N+](=O)[O-])c2-c2cccc(C(F)(F)F)c2)O1 (centres undefined) | > 250 | < 5.00 | – | < 5.00 | – |
| CC1Cn2c(nc([N+](=O)[O-])c2C#Cc2ccc(C(C)(C)C)cc2)O1 (centres undefined) | 6.62 | 6.21 | 10.8 | 5.54 | 2.3 |
